According to ChEMBL document CHEMBL5126498, “Peptidomimetic nitrile warheads as SARS-CoV-2 3CL protease inhibitors” (RSC Med Chem, 2021):

Experiments:
[1] = Cytotoxicity against African Green monkey Vero E6 cells assessed as reduction in cell viability by CellTiter-Glo assay; assay type: toxicity, cell-based, Vero C1008; settings: chlorocebus sabaeus
In short: (§1)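 Vero E6 or A549 cells were seeded at 1×10^4/well and left overnight. Compounds were added at final 50 and 200 μM in 0.5% DMSO for 24 h. Read-out was CellTiter-Glo luminescence, with viability calculated relative to 0.5% DMSO-treated cells. Quadruplicate wells were run in one experiment, and CC50 was interpolated where possible.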

[2] = Cytotoxicity against human A549 cells assessed as reduction in cell viability by CellTiter-Glo assay; assay type: toxicity, cell-based; in short: as §1
[3] = Cytotoxicity against African Green monkey Vero E6 cells assessed as reduction in cell viability by CCK-8 assay; assay type: toxicity, cell-based, Vero C1008; settings: chlorocebus sabaeus
In short: as §1, with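 “CCK-8 absorbance” for “Read-out”, “read at 450 nm, and” for “CellTiter-Glo luminescence, with”, “viability was” for “viability”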

[4] = Cytotoxicity against human A549 cells assessed as reduction in cell viability by CCK-8 assay; assay type: toxicity, cell-based
In short: as §1, with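 “CCK-8 absorbance” for “Read-out”, “read at 450 nm, and” for “CellTiter-Glo luminescence, with”, “viability was” for “viability”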

[5] = target: T1, Procathepsin L (Homo sapiens, UniProt P07711); assay: Inhibition of human cathepsin L
Target sequence in this assay (P07711 whole entry): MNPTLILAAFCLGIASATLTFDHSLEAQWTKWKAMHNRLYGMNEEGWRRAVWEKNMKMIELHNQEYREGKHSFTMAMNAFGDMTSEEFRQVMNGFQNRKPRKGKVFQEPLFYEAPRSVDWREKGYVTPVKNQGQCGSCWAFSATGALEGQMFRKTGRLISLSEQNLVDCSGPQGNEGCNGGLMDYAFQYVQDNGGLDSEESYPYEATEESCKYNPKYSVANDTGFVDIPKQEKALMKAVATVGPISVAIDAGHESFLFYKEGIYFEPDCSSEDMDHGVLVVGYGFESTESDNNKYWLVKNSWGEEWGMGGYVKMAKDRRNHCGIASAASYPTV

[6] = target: T2, Cathepsin B (Homo sapiens, UniProt P07858); assay: Inhibition of human cathepsin B at 1 uM relative to control
[7] = target: T2, Cathepsin B; assay: Inhibition of human cathepsin B
[8] = target: T3, Cathepsin S (Homo sapiens, UniProt P25774); assay: Inhibition of human cathepsin S at 1 uM relative to control
In short: (§2)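 Human cathepsin S fluorometric kit assay, with compound incubated 30 min at room temperature at final 1% DMSO. […] Enzyme-control and test slopes were obtained by linear regression, and % relative inhibition was calculated per kit.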
Target sequence in this assay (P25774 115-331 limits assumed): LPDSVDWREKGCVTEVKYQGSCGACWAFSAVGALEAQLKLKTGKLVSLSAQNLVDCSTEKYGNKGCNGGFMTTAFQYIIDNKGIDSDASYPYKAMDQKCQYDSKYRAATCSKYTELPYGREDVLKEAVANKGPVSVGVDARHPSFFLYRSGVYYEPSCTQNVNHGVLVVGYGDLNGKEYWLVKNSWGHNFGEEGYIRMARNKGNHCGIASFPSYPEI

[9] = target: T3, Cathepsin S; assay: Inhibition of human cathepsin S; in short: as §2
Target sequence in this assay (P25774 whole entry): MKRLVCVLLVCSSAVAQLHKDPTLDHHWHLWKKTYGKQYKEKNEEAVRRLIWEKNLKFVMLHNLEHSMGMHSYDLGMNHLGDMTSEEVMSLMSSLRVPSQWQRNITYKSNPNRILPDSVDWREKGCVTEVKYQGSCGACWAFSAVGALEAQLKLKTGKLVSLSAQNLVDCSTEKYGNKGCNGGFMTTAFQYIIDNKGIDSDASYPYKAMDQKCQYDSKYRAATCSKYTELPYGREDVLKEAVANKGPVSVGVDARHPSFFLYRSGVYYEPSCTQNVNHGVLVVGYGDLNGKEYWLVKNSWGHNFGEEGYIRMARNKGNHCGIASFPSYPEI

[10] = target: T1, Procathepsin L; assay: Inhibition of human cathepsin L at 1 uM relative to control
Target sequence in this assay (P07711 114-333 limits assumed): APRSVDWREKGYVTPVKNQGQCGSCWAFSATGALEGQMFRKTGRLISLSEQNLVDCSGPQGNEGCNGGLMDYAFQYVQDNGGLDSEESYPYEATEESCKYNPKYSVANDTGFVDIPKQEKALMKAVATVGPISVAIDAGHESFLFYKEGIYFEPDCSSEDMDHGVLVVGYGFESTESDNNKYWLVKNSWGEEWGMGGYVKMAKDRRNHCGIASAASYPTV

[11] = test system: SARS-CoV-2; assay: Antiviral activity against SARS-CoV-2 infected in African Green monkey Vero E6 cells assessed as reduction in viral plaques by plaque reduction assay; assay type: functional, organism-based; settings: Severe acute respiratory syndrome coronavirus 2, Vero C1008
[12] = test system: SARS-CoV-2; assay: Antiviral activity against SARS-CoV-2 infected in African Green monkey Vero E6 cells assessed as reduction in viral plaques in presence of efflux inhibitor CP-100356 by plaque reduction assay; assay type: functional, organism-based; settings: Severe acute respiratory syndrome coronavirus 2, Vero C1008
[13] = Inhibition of Enterovirus 71 3Cpro
[14] = Selectivity ratio, ratio of IC50 for inhibition of human cathepsin B to IC50 for inhibition of SARS-CoV-2 3CL protease
[15] = Glutathione reactivity at pH 7.4 assessed as compound recovery measured after 24 hrs by LC-MS/MS method; assay type: physicochemical; settings: glutathione solution, read-out: Activity
[16] = Stability of the compound in presence of glutathione by LC-MS/MS method; assay type: physicochemical
[17] = Selectivity ratio, ratio of IC50 for inhibition of human cathepsin S to IC50 for inhibition of SARS-CoV-2 3CL protease
[18] = Selectivity ratio, ratio of IC50 for inhibition of human cathepsin L to IC50 for inhibition of SARS-CoV-2 3CL protease
[19] = target: Replicase polyprotein 1ab (Severe acute respiratory syndrome coronavirus 2) (UniProt P0DTD1); assay: Reversible inhibition of SARS-CoV-2 3CL protease assessed as enzyme recovery measured after 4 hrs by dialysis method relative to control; set-up: scale not given: the % may be the effect or the level left
In short: (§3)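 SARS-CoV-2 3CLpro (final 2 μM) was preincubated with 20 μM inhibitor for 30 min at room temperature. Activity was compared with apo-enzyme dialysed under identical conditions.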

[20] = target: Replicase polyprotein 1ab (Severe acute respiratory syndrome coronavirus 2) (UniProt P0DTD1); assay: Reversible inhibition of SARS-CoV-2 3CL protease assessed as enzyme recovery measured after 3 days by dialysis method relative to control; set-up: scale not given: the % may be the effect or the level left; settings: time 3.0 day; in short: as §3
[21] = target: Replicase polyprotein 1ab (Severe acute respiratory syndrome coronavirus 2, UniProt P0DTD1); assay: Inhibition of SARS-CoV-2 3CL protease by FRET assay

CC(C)C[C@H](NC(=O)OCc1ccccc1)C(=O)N[C@@H](C[C@@H]1CCNC1=O)C(O)S(=O)(=O)O (some centres not stated)
CC50 [1]: > 200 µM
CC50 [2]: > 200 µM
CC50 [3]: > 200 µM
CC50 [4]: > 200 µM
IC50 [5]: 0.00025 µM
inhibition [6]: 53%
IC50 [7]: 1.4 µM
inhibition [8]: 99%
IC50 [9]: 0.023 µM
inhibition [10]: 100%

CCOc1cccc2[nH]c(C(=O)N[C@@H](CC(C)C)C(=O)N[C@H](C#N)C[C@@H]3CCCNC3=O)cc12
EC50 [11]: 4.8 µM
EC50 [12]: 0.12 µM
CC50 [1]: > 200 µM
CC50 [2]: > 200 µM
CC50 [3]: > 200 µM
CC50 [4]: > 200 µM
inhibition [6]: < 1%
inhibition [8]: 74%
inhibition [10]: < 1%

Cc1cc(C(=O)N[C@@H](Cc2ccc(F)cc2)C(=O)N[C@H](C#N)C[C@@H]2CCCNC2=O)no1
IC50 [13]: 14.7 µM

COc1cccc2[nH]c(C(=O)N[C@@H](CC(C)C)C(=O)N[C@H](C#N)C[C@@H]3CCNC3=O)cc12
EC50 [11]: > 5 µM
CC50 [1]: > 200 µM
CC50 [2]: > 200 µM
CC50 [3]: > 200 µM
CC50 [4]: > 200 µM
IC50 [5]: 1.45 µM
inhibition [6]: < 1%
IC50 [7]: 28 µM
inhibition [8]: 78%
IC50 [9]: 0.7 µM
inhibition [10]: 15%

COc1cc(Cl)cc2[nH]c(C(=O)N[C@@H](CC(C)(C)C)C(=O)N[C@H](C#N)C[C@@H]3CCCNC3=O)cc12
EC50 [11]: 1.5 µM
EC50 [12]: 0.21 µM
CC50 [1]: > 200 µM
CC50 [2]: > 200 µM
CC50 [3]: > 200 µM
CC50 [4]: > 200 µM
inhibition [6]: < 1%
inhibition [8]: 64%
inhibition [10]: 18%

COc1cccc2[nH]c(C(=O)N[C@@H](CC(C)C)C(=O)N[C@H](C#N)C[C@@H]3CCCNC3=O)cc12
Ratio IC50 [14]: 2420
EC50 [11]: 2.7 µM
EC50 [12]: 0.23 µM
CC50 [1]: > 200 µM
CC50 [2]: > 200 µM
CC50 [3]: > 200 µM
CC50 [4]: > 200 µM
IC50 [5]: 0.64 µM
inhibition [6]: < 1%
IC50 [7]: 32 µM
inhibition [8]: 73%
IC50 [9]: 2.5 µM
inhibition [10]: 22%
remaining at 24 h [15]: ≥ 90%
Stability [16]: Stable
Ratio IC50 [17]: 189
Ratio IC50 [18]: 48
Activity [19]: 10%
Activity [20]: 45%

COc1cc(Cl)cc2[nH]c(C(=O)N[C@@H](CC(C)C)C(=O)N[C@H](C#N)C[C@@H]3CCCNC3=O)cc12
EC50 [11]: 2.2 µM
EC50 [12]: 0.233 µM
CC50 [1]: > 200 µM
CC50 [2]: > 200 µM
CC50 [3]: > 200 µM
CC50 [4]: > 200 µM
IC50 [5]: 0.47 µM
inhibition [6]: < 1%
IC50 [7]: 18 µM
inhibition [8]: 72%
IC50 [9]: 0.4 µM
inhibition [10]: 37%

COc1cccc2[nH]c(C(=O)N[C@@H](CC(C)C)C(=O)N[C@@H](C[C@@H]3CCCNC3=O)C(=O)CO)cc12
CC50 [1]: > 200 µM
CC50 [2]: > 200 µM
CC50 [3]: > 200 µM
CC50 [4]: > 200 µM

CC(C)C[C@H](NC(=O)c1cc2c3c(ccc2[nH]1)CCO3)C(=O)N[C@H](C#N)C[C@@H]1CCCNC1=O
EC50 [11]: > 10 µM
CC50 [1]: > 200 µM
CC50 [2]: > 200 µM
CC50 [3]: > 200 µM
CC50 [4]: > 200 µM
inhibition [6]: < 1%
inhibition [8]: 67%
inhibition [10]: 10%

CC(C)C[C@H](NC(=O)c1cc2c(OC(F)(F)F)cccc2[nH]1)C(=O)N[C@H](C#N)C[C@@H]1CCCNC1=O
IC50 [21]: 0.0137 µM
EC50 [11]: 2.6 µM
EC50 [12]: 0.35 µM
CC50 [1]: > 100 µM
CC50 [2]: 90 µM
CC50 [3]: > 100 µM
CC50 [4]: 90 µM
inhibition [6]: < 1%
inhibition [8]: 67%
inhibition [10]: 8%

CC(C)C[C@H](NC(=O)[C@@H](NC(=O)[C@H](C)NC(=O)OCc1ccccc1)C(C)C)C(=O)N[C@H](C#N)CCC(N)=O
IC50 [21]: 4.6 µM

COc1cccc2[nH]c(C(=O)N[C@@H](CC(C)C)C(=O)N[C@H](C=O)C[C@@H]3CCNC3=O)cc12
CC50 [1]: > 200 µM
CC50 [2]: > 200 µM
CC50 [3]: > 200 µM
CC50 [4]: > 200 µM
IC50 [5]: 0.28 µM
IC50 [7]: 2 µM
IC50 [9]: 0.04 µM
inhibition [10]: 53%
